Test results as given in article PMC5381633 (Genome Biology and Evolution, 2017).

Legend:
tunicate LXR = details: ref Reschly et al. 2008; cited from earlier work
LXRβ = details: human and mouse LXRs; ref Reschly et al. 2008; cited from earlier work
L. japonicum LXR = target: T1, L. japonicum LXR (Lethenteron camtschaticum, UniProt A0A1S6EKM6); experiment: GAL4-LBD chimeric receptor luciferase transactivation assay in COS-1 cells; assay type: cell-based
T1 sequence (A0A1S6EKM6 89-387): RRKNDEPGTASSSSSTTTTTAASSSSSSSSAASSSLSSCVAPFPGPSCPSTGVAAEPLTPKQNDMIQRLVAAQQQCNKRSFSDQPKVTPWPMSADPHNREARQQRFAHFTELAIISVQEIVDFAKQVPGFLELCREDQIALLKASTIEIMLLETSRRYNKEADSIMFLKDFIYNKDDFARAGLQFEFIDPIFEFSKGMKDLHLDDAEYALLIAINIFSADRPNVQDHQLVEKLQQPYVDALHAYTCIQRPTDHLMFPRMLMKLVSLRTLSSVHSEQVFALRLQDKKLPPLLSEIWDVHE
How it was run: (§1)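 The receptor's ligand-binding domain plus hinge was fused to the GAL4 DBD in pBIND. COS-1 cells were seeded 24 h before lipofection with 500 ng receptor plasmid and 1,000 ng GAL4UAS-luc2P reporter. After 5 h, medium became phenol red-free DMEM/10% charcoal-stripped FBS with compound in DMSO (oxysterols 10^1–10^5.5 nM). Dual-luciferase was read 24 h post-transfection, in triplicate over three experiments, as mean ± SE. EC50 came from sigmoidal dose–response curves. Normalized fold activation was compared by one-way ANOVA/Holm–Sidak.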

LXRα = details: human and mouse LXRs; ref Reschly et al. 2008; cited from earlier work
B. lanceolatum LXR = target: T2, B. lanceolatum LXR (Branchiostoma lanceolatum, UniProt A0A8J9ZB24); experiment: GAL4-LBD chimeric receptor luciferase transactivation assay in COS-1 cells; assay type: cell-based
T2 sequence (A0A8J9ZB24 168-437): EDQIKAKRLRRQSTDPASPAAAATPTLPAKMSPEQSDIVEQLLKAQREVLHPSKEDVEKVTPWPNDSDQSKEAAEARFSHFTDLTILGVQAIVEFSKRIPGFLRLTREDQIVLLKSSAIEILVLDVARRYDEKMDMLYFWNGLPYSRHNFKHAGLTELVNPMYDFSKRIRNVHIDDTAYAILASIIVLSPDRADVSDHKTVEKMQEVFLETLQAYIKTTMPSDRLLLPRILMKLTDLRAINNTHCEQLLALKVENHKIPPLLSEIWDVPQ
How it was run: as §1

L. erinacea LXRα = target: T3, L. erinacea LXRα (Leucoraja erinacea, UniProt A0A1S6EKM1); experiment: as above; assay type: cell-based; details: all tested concentrations, P < 0.001
T3 sequence (A0A1S6EKM1 181-451): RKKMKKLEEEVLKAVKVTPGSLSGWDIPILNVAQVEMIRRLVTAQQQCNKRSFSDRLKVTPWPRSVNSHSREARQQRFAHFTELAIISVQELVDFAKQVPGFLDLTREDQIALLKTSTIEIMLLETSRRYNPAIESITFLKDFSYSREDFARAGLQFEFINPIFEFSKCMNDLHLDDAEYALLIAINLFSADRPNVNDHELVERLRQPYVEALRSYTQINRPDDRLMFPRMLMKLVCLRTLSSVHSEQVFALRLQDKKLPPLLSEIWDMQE
How it was run: as §1

L. erinacea LXRβ = target: T4, L. erinacea LXRβ (Leucoraja erinacea, UniProt A0A1S6EKM5); experiment: as above; assay type: cell-based; details: all tested concentrations, P < 0.001
T4 sequence (A0A1S6EKM5 2-271): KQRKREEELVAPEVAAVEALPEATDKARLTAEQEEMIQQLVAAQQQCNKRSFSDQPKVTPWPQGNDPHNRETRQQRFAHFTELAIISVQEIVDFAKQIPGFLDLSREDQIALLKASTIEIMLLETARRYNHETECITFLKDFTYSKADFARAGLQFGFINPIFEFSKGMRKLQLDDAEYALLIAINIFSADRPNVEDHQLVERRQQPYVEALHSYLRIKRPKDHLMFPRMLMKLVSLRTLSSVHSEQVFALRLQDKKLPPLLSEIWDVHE
How it was run: as §1

Row | transcriptional activation of lamprey LXR (in words) (L. japonicum LXR) | Compound | activation of tunicate LXR (in words) (tunicate LXR) | activation of LXRβ (in words) (LXRβ) | activation of LXRα (in words) (LXRα) | further results
1 | – | O=Cc1c2[nH]c3ccccc3c2cc2[nH]c3ccccc3c12 [6-Formylindolo(3,2-b)carbazole] | strongly activated | – | – | –
2 | strongly induced | C[C@H](CC[C@@H]1OC1(C)C)[C@H]1CC[C@H]2[C@@H]3CC=C4C[C@@H](O)CC[C@]4(C)[C@H]3CC[C@]12C [24,25-EC, 24(S),25-epoxycholesterol] | – | robustly activated | robustly activated | –
3 | strongly induced | CC(C)[C@@H](O)CC[C@@H](C)[C@H]1CC[C@H]2[C@@H]3CC=C4C[C@@H](O)CC[C@]4(C)[C@H]3CC[C@]12C [24-HC, 24(S)-hydroxycholesterol] | – | robustly activated | robustly activated | transcriptional activation of amphioxus LXR (in words) (B. lanceolatum LXR): residually, but significantly, activated
4 | significant activations | O=S(=O)(c1ccccc1)N(CC(F)(F)F)c1ccc(C(O)(C(F)(F)F)C(F)(F)F)cc1 [T0901317] | – | – | – | agonistic response, little skate LXRα (in words) (L. erinacea LXRα): significant activations; agonistic response, little skate LXRβ (in words) (L. erinacea LXRβ): significant activations
5 | – | C[C@@]12CCC[C@H]1[C@@H]1CC[C@H]3C[C@@H](O)CC[C@]3(C)[C@H]1CC2 [androstanol] | induced | – | – | –
6 | – | C[C@]12CC[C@@H](O)C[C@@H]1CC[C@@H]1[C@@H]2CC[C@]2(C)C=CC[C@@H]12 [androstenol] | induced | – | – | –

Row | Compound | transcriptional activation of lamprey LXR (in words) (L. japonicum LXR) | activation of tunicate LXR (in words) (tunicate LXR) | activation of LXRβ (in words) (LXRβ) | activation of LXRα (in words) (LXRα) | further results
7 | C[C@H](CCCC(C)(C)O)[C@H]1CC[C@H]2[C@@H]3CC=C4C[C@@H](O)CC[C@]4(C)[C@H]3CC[C@]12C [25-HC, 25-hydroxycholesterol] | prominent and statistically significant (P < 0.001), yet only at higher concentrations | – | lower transcriptional responses | lower transcriptional responses | –
